Assay results from ChEMBL document CHEMBL1135983, “Cyclohexylmethylpiperidinyltriphenylpropioamide: a selective muscarinic M(3) antagonist discriminating against the other receptor subtypes” (J Med Chem, 2002).

Key:
[1] = target: T1, Muscarinic acetylcholine receptor M4 (Homo sapiens, UniProt P08173); test: Binding affinity (Ki) against binding of [3H]NMS using membranes from CHO cells expressing cloned human Muscarinic acetylcholine receptor M4; type: cell membranes
T1 sequence (P08173 whole entry): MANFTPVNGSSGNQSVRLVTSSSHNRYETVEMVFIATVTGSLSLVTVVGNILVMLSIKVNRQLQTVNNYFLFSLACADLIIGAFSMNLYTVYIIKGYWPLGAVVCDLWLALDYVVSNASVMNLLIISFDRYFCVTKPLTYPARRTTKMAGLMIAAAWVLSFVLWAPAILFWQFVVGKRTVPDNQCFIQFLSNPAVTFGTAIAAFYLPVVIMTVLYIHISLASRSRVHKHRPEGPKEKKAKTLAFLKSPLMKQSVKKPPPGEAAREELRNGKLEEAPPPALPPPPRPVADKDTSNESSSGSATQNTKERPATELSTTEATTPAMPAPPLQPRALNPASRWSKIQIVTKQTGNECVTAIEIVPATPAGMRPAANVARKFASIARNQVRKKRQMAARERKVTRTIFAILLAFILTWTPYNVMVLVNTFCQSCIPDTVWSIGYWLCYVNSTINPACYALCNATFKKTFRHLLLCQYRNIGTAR

Rattus norvegicus [2] = test: 50% in vivo effective dose that inhibits ACh-induced pressor response (M1) in rat assay systems after intravenous administration was reported; type: functional
[3] = target: Muscarinic acetylcholine receptor M3 (Homo sapiens, UniProt P20309); test: biochemical; type: cell-based, CHO
Rattus norvegicus [4] = test: 50% in vivo effective dose that inhibits Ach-induced bradycardia (M2) in rat assay systems after intravenous administration was reported; type: functional
Homo sapiens [5] = species on record: Homo sapiens; test: Selectivity ratio (m4/m3)
Summary of the method: (§1)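 Binding affinities (Ki) were measured at each of the five muscarinic receptor subtypes (m1–m5), with the m3 receptor being human and expressed in CHO cells. The ratio compares the m4 or m5 Ki with the m3 Ki. Values are the mean of two or more independent assays.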

[6] = target: T2, Muscarinic acetylcholine receptor M2 (Homo sapiens, UniProt P08172); test: Binding affinity (Ki) against binding of [3H]NMS to membranes from CHO cells expressing cloned human Muscarinic acetylcholine receptor M2; type: cell membranes
T2 sequence (P08172 whole entry): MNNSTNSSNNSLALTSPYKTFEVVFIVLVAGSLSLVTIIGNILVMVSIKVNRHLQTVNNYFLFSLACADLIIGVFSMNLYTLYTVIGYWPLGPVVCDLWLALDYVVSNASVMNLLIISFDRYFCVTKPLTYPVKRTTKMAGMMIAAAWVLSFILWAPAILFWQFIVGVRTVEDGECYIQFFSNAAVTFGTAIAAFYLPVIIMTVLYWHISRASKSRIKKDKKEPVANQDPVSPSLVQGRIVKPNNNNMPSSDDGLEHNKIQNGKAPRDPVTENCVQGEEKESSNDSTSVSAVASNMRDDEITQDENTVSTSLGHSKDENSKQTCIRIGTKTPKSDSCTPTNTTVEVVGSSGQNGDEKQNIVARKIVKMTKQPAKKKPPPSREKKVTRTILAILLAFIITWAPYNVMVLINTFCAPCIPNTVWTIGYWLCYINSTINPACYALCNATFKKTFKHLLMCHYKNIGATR

Homo sapiens [7] = species on record: Homo sapiens; test: Selectivity ratio (m5/m3); summary of the method: as §1
[8] = target: T3, Muscarinic acetylcholine receptor M5 (Homo sapiens, UniProt P08912); test: Binding affinity (Ki) against binding of [3H]NMS using membranes from CHO cells expressing cloned human Muscarinic acetylcholine receptor M5; type: cell membranes
T3 sequence (P08912 whole entry): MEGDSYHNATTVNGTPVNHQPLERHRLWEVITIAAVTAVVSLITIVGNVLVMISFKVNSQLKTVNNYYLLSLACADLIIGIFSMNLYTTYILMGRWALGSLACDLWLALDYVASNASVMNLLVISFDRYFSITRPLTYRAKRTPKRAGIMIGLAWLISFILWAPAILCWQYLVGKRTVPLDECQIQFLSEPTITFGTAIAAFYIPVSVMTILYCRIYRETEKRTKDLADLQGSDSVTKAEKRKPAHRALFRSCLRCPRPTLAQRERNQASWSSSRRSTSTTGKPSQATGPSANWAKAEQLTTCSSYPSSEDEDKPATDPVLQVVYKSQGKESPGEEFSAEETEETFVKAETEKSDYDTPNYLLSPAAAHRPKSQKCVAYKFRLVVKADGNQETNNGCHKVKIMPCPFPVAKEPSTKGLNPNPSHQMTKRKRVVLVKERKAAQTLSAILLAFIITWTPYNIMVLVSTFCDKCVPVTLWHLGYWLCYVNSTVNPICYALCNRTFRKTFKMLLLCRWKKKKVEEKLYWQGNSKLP

Rattus norvegicus [9] = test: 50% in vivo effective dose that inhibits ACh-induced bronchoconstriction (M3) in rat assay systems after intravenous administration was reported; type: functional
[10] = target: T4, Muscarinic acetylcholine receptor M1 (Homo sapiens, UniProt P11229); test: biochemical; type: cell-based, CHO
T4 sequence (P11229 whole entry): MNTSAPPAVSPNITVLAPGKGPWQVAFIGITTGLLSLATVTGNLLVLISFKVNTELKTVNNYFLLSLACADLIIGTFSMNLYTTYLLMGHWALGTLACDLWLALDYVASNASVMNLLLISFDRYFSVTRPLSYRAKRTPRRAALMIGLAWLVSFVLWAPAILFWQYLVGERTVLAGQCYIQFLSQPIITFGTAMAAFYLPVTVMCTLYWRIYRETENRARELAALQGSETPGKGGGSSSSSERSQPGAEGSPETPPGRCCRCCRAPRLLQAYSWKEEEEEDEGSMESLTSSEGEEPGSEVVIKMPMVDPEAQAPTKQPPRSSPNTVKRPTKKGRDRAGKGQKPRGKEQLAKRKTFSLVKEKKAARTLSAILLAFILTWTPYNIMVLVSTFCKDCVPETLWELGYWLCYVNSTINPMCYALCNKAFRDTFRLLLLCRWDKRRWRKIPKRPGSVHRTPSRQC

Muscarinic acetylcholine receptor M3, sequence (P20309 whole entry): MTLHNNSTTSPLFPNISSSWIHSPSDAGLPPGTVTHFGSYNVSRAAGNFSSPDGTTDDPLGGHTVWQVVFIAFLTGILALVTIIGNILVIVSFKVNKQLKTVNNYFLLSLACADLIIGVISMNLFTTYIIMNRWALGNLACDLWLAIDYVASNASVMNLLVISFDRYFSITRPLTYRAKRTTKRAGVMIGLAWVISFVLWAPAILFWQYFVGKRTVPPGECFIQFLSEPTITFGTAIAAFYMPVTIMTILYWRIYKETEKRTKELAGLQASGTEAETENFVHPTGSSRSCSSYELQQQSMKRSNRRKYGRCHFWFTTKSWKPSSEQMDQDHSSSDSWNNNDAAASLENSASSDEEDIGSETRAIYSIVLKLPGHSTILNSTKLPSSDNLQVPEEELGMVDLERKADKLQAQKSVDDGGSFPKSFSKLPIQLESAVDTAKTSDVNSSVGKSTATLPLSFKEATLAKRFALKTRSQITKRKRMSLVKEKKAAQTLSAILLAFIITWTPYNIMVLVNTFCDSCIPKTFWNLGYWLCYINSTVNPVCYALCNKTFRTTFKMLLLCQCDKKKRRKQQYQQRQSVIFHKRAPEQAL

| Ki [1] | Ki [3] | Selectivity (Homo sapiens [5]) | Ki [6] | Selectivity (Homo sapiens [7]) | Ki [8] | Ki [10] | SMILES | ED50 (Rattus norvegicus [2]) | ED50 (Rattus norvegicus [4]) | ED50 (Rattus norvegicus [9]) |
| --- | --- | --- | --- | --- | --- | --- | --- | --- | --- | --- |
| 14 nM | 0.31 nM | 45 | 30 nM | 120 | 37 nM | 120 nM | O=C(CCNC(=O)CNC(=O)CC(c1ccccc1)(c1ccccc1)c1ccccc1)NC[C@H]1CCCN(CC2CCCCC2)C1 | > 3 mg/kg | 1.55 mg/kg | 0.015 mg/kg |
| 43 nM | 2.2 nM | 19 | 13 nM | 890 | 2000 nM | 150 nM | O=C(CNC(=O)[C@@H]1CCCN1C(=O)CC(c1ccccc1)(c1ccccc1)c1ccccc1)NC[C@H]1CCCN(CC2CCCCC2)C1 | – | – | – |
| 30 nM | 1 nM | 30 | 72 nM | 200 | 210 nM | 110 nM | O=C(CCCCCNC(=O)CC(c1ccccc1)(c1ccccc1)c1ccccc1)NC[C@H]1CCCN(CC2CCCCC2)C1 | – | – | – |
| 2.3 nM | 0.25 nM | 9 | 0.82 nM | 580 | 150 nM | 14 nM | O=C(NC[C@H]1CCCN(CC2CCCCC2)C1)[C@H]1CCCN1C(=O)[C@@H]1CCCN1C(=O)CC(c1ccccc1)(c1ccccc1)c1ccccc1 | – | – | – |

Continued, compound first:

| SMILES | Ki [1] | Ki [3] | Selectivity (Homo sapiens [5]) | Ki [6] | Selectivity (Homo sapiens [7]) | Ki [8] | Ki [10] | ED50 (Rattus norvegicus [2]) | ED50 (Rattus norvegicus [4]) | ED50 (Rattus norvegicus [9]) |
| --- | --- | --- | --- | --- | --- | --- | --- | --- | --- | --- |
| O=C(CCNC(=O)[C@@H]1CCCN1C(=O)CC(c1ccccc1)(c1ccccc1)c1ccccc1)NC[C@H]1CCCN(CC2CCCCC2)C1 | 11 nM | 0.27 nM | 42 | 12 nM | 210 | 58 nM | 150 nM | – | – | – |
| CN1[C@@H]2CC[C@H]1C[C@@H](OC(=O)C(CO)c1ccccc1)C2 (some centres not stated) [ATROPINE] | – | – | – | – | – | – | – | 0.016 mg/kg | 0.0052 mg/kg | 0.0043 mg/kg |
| O=C(CCNC(=O)CC(c1ccccc1)(c1ccccc1)c1ccccc1)NCCC(=O)NC[C@H]1CCCN(CC2CCCCC2)C1 | 31 nM | 0.76 nM | 41 | 44 nM | 40 | 30 nM | 36 nM | – | – | – |
| O=C(CCCNC(=O)CC(c1ccccc1)(c1ccccc1)c1ccccc1)NCCC(=O)NCC1CCCN(CC2CCCCC2)C1 (configuration not stated) | 60 nM | 2.1 nM | 29 | 17 nM | 95 | 200 nM | 77 nM | – | – | – |
| O=C(CCCNC(=O)CNC(=O)CC(c1ccccc1)(c1ccccc1)c1ccccc1)NCC1CCCN(CC2CCCCC2)C1 (configuration not stated) | 74 nM | 3.3 nM | 22 | 270 nM | 320 | 1100 nM | 300 nM | – | – | – |
